# Experimental data published in ChEMBL document CHEMBL1136809, “Synthesis and structure-affinity relationships of novel N-(1-ethyl-4-methylhexahydro-1,4-diazepin-6-yl)pyridine-3-carboxamides with potent serotonin 5-HT3 and dopamine D2 receptor antagonistic activity” (J Med Chem, 2003).
# Experiments:
# [1] = target: T1, Serotonin 3 (5-HT3) receptor (Rattus norvegicus, UniProt P35563+Q9JJ16); assay: Concentration required to inhibit the binding of radioligand [3H]GR-65630 to serotonin 5-hydroxytryptamine-3 receptor (5-HT 3 receptor)in rat brain cortical membrane; type: tissue-based
# T1 sequence (P35563 whole entry): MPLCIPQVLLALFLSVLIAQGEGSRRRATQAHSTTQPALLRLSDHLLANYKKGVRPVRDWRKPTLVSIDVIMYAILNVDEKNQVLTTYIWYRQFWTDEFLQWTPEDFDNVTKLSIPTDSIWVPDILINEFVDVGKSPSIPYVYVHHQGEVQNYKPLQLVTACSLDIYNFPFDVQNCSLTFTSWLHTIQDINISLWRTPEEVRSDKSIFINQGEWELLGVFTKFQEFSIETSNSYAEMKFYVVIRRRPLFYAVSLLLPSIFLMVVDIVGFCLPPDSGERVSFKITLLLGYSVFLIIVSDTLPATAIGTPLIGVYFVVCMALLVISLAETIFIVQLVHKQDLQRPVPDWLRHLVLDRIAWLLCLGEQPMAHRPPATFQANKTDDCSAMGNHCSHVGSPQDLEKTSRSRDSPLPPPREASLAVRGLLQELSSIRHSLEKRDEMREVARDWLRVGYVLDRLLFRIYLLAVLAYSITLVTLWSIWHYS
# T1 sequence (Q9JJ16 whole entry): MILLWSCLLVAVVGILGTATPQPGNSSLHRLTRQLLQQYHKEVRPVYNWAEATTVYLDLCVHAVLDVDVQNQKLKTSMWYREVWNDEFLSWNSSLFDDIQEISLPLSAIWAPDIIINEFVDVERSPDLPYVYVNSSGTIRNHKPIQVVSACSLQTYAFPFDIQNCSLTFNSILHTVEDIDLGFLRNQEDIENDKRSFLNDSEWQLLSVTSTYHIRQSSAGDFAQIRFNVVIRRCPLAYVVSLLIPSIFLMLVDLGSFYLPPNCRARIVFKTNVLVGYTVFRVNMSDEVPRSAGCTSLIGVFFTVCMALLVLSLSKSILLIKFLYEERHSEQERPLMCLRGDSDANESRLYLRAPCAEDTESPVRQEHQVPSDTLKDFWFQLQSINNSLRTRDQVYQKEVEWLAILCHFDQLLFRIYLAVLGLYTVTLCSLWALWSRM
# Canis familiaris [2] = assay: Percent inhibition of apomorphine (0.3 mg/kg) induced emesis in dogs when 1 mg/kg of compound administered perorally; type: functional; details: Canis lupus familiaris, route oral
# How it was run: (§1)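 Male beagle dogs weighing 10–16 kg, in groups of three to six, were pretreated orally with test compound. Apomorphine hydrochloride (0.3 mg/kg) was injected subcutaneously 2 h later to elicit emesis.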
# D(2) dopamine receptor [3] = target: T2, D(2) dopamine receptor (Rattus norvegicus, UniProt P61169); assay: Inhibition of the binding of radioligand [3H]spiperone to dopamine receptor D2 in rat brain synaptic membrane; type: cell membranes
# [4] = target: T3, 5-hydroxytryptamine receptor 4 (Cavia porcellus, UniProt O70528); assay: Inhibition of [3H]GR-113808 binding to guinea pig striatum 5-hydroxytryptamine 4 receptor; type: tissue-based
# [5] = target: T3, 5-hydroxytryptamine receptor 4; assay: Concentration of compound required to inhibit the binding of radioligand [3H]GR-113808 to serotonin 5-hydroxytryptamine 4 receptor in guinea-pig striatum; type: tissue-based
# D(3) dopamine receptor [6] = target: T4, D(3) dopamine receptor (Rattus norvegicus, UniProt P19020); assay: Concentration of compound required to inhibit the binding of radioligand [3H](R)-7-OH-DPAT to Dopamine receptor D3 in rat striatum; type: tissue-based
# Canis familiaris [7] = assay: Effective dose for inhibition of apomorphine (0.3 mg/kg) induced emesis in dogs when 1 mg/kg of compound administered perorally; type: functional, Canis lupus familiaris; details: route oral; how it was run: as §1
# [8] = target: T1, Serotonin 3 (5-HT3) receptor; assay: Inhibition of [3H]GR-65630 binding to rat cortical membrane serotonin 5-hydroxytryptamine 3 receptor
# D(2) dopamine receptor [9] = target: T2, D(2) dopamine receptor; assay: Affinity towards Dopamine receptor D2 in rat striatum using [3H]spiperone as radioligand; type: tissue-based
# [10] = target: T3, 5-hydroxytryptamine receptor 4; assay: Concentration of compound required to inhibit the binding of radioligand [3H]GR-113808 to 5-hydroxytryptamine 4 receptor in guinea-pig striatum; type: tissue-based
# [11] = target: T1, Serotonin 3 (5-HT3) receptor; assay: Concentration of compound required to inhibit the binding of radioligand [3H]GR-65630 to 5-hydroxytryptamine 3 receptor in rat brain cortical membrane; type: cell membranes
# How it was run: (§2)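 Displacement of [³H]GR65630 from rat cerebral cortex membranes, following an earlier [³H]quipazine binding protocol. IC50, the concentration giving 50% inhibition of specific binding, in nM by probit (linear regression) analysis. Values given as mean with 95% confidence limits.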
# [12] = target: T3, 5-hydroxytryptamine receptor 4; assay: Concentration of compound required to inhibit the binding of radioligand [3H]GR-113808 to 5-hydroxytryptamine 4 receptor in guinea pig striatum; type: tissue-based
# D(3) dopamine receptor [13] = target: T4, D(3) dopamine receptor; assay: Concentration of compound required to inhibit the binding of radioligand [3H](R)-7-OH-DPAT to Dopamine receptor D3 in rat striatum.
# D(2) dopamine receptor [14] = target: T2, D(2) dopamine receptor; assay: Concentration of compound required to inhibit the binding of radioligand [3H]-spiperone to Dopamine receptor D2 in rat striatum; type: tissue-based
# How it was run: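 Competition binding against [³H]spiperone in rat striatum. IC50, the concentration inhibiting 50% of specific radioligand binding, in nM by probit (linear regression) analysis. Reported as mean with 95% confidence limits.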
# [15] = target: T1, Serotonin 3 (5-HT3) receptor; assay: Concentration of compound required to inhibit the binding of radioligand [3H]GR-65630 to serotonin 5-hydroxytryptamine 3 receptor in rat cortical membrane; type: cell membranes; how it was run: as §2
# D(2) dopamine receptor [16] = target: T2, D(2) dopamine receptor; assay: Affinity of compound towards Dopamine receptor D2 in rat striatum using [3H]spiperone as radioligand; type: tissue-based
# How it was run: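 Competition binding against [3H]spiperone in rat striatal (brain synaptic) membranes. IC50 is the concentration giving 50% inhibition of specific radioligand binding, in nM, derived by linear regression (Probit analysis). Reported as mean with 95% confidence limits.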
# [17] = Canis lupus familiaris, read-out: ED50
# T3 sequence (O70528 whole entry): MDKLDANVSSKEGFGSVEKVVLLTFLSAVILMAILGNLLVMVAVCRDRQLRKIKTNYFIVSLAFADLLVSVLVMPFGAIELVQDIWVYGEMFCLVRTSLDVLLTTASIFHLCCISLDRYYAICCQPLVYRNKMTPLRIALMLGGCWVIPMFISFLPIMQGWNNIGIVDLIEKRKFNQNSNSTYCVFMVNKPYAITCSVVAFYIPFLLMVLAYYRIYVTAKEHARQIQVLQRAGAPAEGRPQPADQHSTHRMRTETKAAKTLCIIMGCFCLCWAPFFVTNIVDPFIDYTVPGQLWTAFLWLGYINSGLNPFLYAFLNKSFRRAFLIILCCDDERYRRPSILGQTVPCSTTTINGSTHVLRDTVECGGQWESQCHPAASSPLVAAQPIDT
# T2 sequence (P61169 whole entry): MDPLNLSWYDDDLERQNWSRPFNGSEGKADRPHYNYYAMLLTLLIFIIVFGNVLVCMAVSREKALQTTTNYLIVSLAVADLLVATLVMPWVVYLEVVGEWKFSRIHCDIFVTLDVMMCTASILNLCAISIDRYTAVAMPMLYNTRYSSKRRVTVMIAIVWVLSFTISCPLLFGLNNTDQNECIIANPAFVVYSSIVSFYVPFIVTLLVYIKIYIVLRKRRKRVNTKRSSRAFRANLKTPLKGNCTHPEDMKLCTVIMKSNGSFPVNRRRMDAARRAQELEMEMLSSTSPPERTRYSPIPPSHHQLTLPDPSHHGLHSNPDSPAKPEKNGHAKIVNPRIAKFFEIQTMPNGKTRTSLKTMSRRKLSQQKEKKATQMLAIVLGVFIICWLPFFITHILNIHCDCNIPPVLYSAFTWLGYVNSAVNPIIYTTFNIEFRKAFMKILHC
# T4 sequence (P19020 whole entry): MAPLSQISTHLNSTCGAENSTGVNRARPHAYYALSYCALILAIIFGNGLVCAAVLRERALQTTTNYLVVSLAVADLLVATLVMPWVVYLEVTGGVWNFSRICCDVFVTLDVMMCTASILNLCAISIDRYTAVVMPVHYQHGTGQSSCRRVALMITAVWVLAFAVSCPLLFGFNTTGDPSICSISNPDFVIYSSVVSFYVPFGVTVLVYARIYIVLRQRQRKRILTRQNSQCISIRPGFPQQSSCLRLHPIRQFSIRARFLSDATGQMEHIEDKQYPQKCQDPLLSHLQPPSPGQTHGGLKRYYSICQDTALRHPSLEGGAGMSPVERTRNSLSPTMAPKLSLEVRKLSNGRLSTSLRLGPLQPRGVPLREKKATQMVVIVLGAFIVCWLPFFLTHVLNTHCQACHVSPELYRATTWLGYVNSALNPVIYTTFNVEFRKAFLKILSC
SMILES,IC50 [1],inhibition in vivo at 1 mg/kg (Canis familiaris [2]),IC50 (D(2) dopamine receptor [3]),Ki [4],further results
CCOc1nc(NC)c(Cl)cc1C(=O)NC1CN(C)CCN(CC)C1 (stereo not drawn),0.55 nM,40%,42.9 nM,–,–
CCN1CCN(C2CC2)CC(NC(=O)c2cc(Br)c(NC)nc2OC)C1 (stereo not drawn),0.69 nM,25%,12.9 nM,–,–
CCOc1nc(NC)c(Br)cc1C(=O)NC1CN(C)CCN(CC)C1 (stereo not drawn),1.48 nM,–,86.4 nM,–,–
CCNc1nc(OC)c(C(=O)NC2CN(C)CCN(CC)C2)cc1Cl (stereo not drawn),–,42%,–,–,–
COc1cc(N)c(Cl)cc1C(=O)NC1CC2CCC(C1)N2C (stereo in doubt; 2),–,–,–,> 1000 nM,–
CCN1CCN(CC)CC(NC(=O)c2cc(Cl)c(NC)nc2OC)C1,0.65 nM,53%,27.8 nM,–,–
COc1cc(N)c(Cl)cc1C(=O)NC1CCN(Cc2ccccc2)CC1 [CLEBOPRIDE],–,–,–,104 nM,–
CNc1nc(OC)c(C(=O)NC2CN(C)CCN(C)C2)cc1Cl,1.3 nM,20%,137 nM,–,–
CCN1CCN(C)C[C@@H](NC(=O)c2cc(Cl)c(NC)nc2OC)C1,–,52%,–,–,–
COc1cc(N)c(Cl)cc1C(=O)NC1CC2CCC(C1)N2C (stereo in doubt),–,–,–,48 nM,–
CCN1CCN(C)C[C@@H](NC(=O)c2cc(Br)c(NC)nc2OC)C1,1.2 nM,100%,6.88 nM,–,IC50 [5]: > 10000 nM; IC50 (D(3) dopamine receptor [6]): 1.13 nM; ED50 (Canis familiaris [7]; [17]): 0.12 mg/kg
CCOc1cc(N)c(Cl)cc1C(=O)NCC1CN(Cc2ccc(F)cc2)CCO1 (stereo not drawn) [MOSAPRIDE],–,–,–,69.9 nM,Ki [8]: 1190 nM; Ki (D(2) dopamine receptor [9]): > 10 µM
COc1cc(N)c(Cl)cc1C(=O)NC1CC2CCC(C1)N2Cc1ccccc1 (stereo not drawn),–,–,–,233 nM,–
COc1cc(N)c(Cl)cc1C(=O)NCCN(C)Cc1ccccc1,–,–,–,867 nM,Ki [8]: > 1000 nM; Ki (D(2) dopamine receptor [9]): 0.0243 µM
CCN1CCN(C)C[C@H](NC(=O)c2cc(Br)c(NC)nc2OC)C1,1.28 nM,47%,122 nM,–,IC50 [10]: > 1000 nM; IC50 (D(3) dopamine receptor [6]): 14.3 nM
CNc1nc(OC)c(C(=O)NC2CN(C)CCN(C3CC3)C2)cc1Br (stereo not drawn),0.76 nM,14%,47.1 nM,–,–
COc1cc(N)c(Cl)cc1C(=O)N[C@@H]1CN2CCC1CC2,–,–,–,383 nM,–
CCN1CCN(C)C[C@@H](NC(=O)c2cc(Cl)c(OC)nc2NC)C1,> 100 nM,–,> 1000 nM,–,–

SMILES,IC50 [1],inhibition in vivo at 1 mg/kg (Canis familiaris [2]),IC50 (D(2) dopamine receptor [3]),Ki [4],further results
CCN1CCN(C)CC(NC(=O)c2cnc(NC)nc2OC)C1 (stereo not drawn),–,–,> 1000 nM,–,IC50 [11]: 157 nM
O=c1[nH]c2ccccc2n1CCCN1CCC(n2c(=O)[nH]c3cc(Cl)ccc32)CC1 [DOMPERIDONE],–,–,–,–,IC50 [12]: > 1000 nM
CCN(CC)CCNC(=O)c1cc(Cl)c(N)cc1OC [METOCLOPRAMIDE],228 nM,100%,–,546 nM,IC50 [5]: 912 nM; Ki [8]: 210 nM; IC50 (D(3) dopamine receptor [6]): 61.3 nM; ED50 (Canis familiaris [7]; [17]): 0.45 mg/kg
CCN1CCN(C)C[C@@H](NC(=O)c2cc(Cl)c(NC)cc2OC)C1,–,100%,–,–,IC50 (D(3) dopamine receptor [13]): 15.1 nM; ED50 (Canis familiaris [7]; [17]): 0.13 mg/kg; ED50 (Canis familiaris [7]; dose 1 mg/kg): 0.13 mg/kg; IC50 [12]: > 1000 nM
CCN1CCN(C)C[C@@H](NC(=O)c2cc(Cl)c(N)c3c2OCC3)C1,3.7 nM,–,637 nM,–,–
CCN1CCN(C)CC(NC(=O)c2cc(Cl)cc3c2OCC3)C1 (stereo not drawn),29.9 nM,–,> 1000 nM,–,–
CCN1CCN(C)CC(NC(=O)c2[nH]nc3ccccc23)C1 (stereo not drawn),6.56 nM,–,> 1000 nM,–,–
CCN1CCN(CC)CC(NC(=O)c2cc(Br)c(NC)nc2OC)C1,0.59 nM,69%,20.9 nM,–,–
COc1cc(N)c(Cl)cc1C(=O)NC1CN(C)CCN(Cc2ccccc2)C1 (stereo not drawn),–,–,–,–,IC50 (D(2) dopamine receptor [14]): > 1000 nM; IC50 [15]: 2.07 nM; IC50 [12]: > 1000 nM
COc1cc(N)c(Cl)cc1C(=O)NC1CCN2CCCC1C2 (stereo not drawn) [RENZAPRIDE],–,–,–,40.4 nM,Ki [8]: 5.3 nM; Ki (D(2) dopamine receptor [9]): > 10 µM
CCN1CCN(C)CC(NC(=O)c2cc(Br)c(N(C)C)nc2OC)C1 (stereo not drawn),–,83%,–,–,–
CCN1CCN(C)CC(NC(=O)c2cc(Cl)cc3c2OCC(=O)N3C)C1 (stereo not drawn),38.7 nM,–,> 1000 nM,–,–
COc1cc(N)c(Cl)cc1C(=O)NC1CCN(C)CC1,–,–,–,832 nM,–
CCN1CCN(C)CC(NC(=O)c2cc(Cl)cn3ccnc23)C1 (stereo not drawn),148 nM,–,> 1000 nM,–,–
CCN1CCN(C)CC(NC(=O)c2cc(Br)c(NC)nc2OC)C1 (stereo not drawn),0.97 nM,–,–,–,–
COc1cc(N)c(Cl)cc1C(=O)NC[C@@H]1CCN2CCC[C@@H]12,–,–,–,21 nM,Ki (D(2) dopamine receptor [16]): > 10 µM
Cc1nccn1CC1CCc2c(c3ccccc3n2C)C1=O (stereo not drawn) [ONDANSETRON],–,–,> 1000 nM,–,–
